For test [1], the target named is T1, D(1A) dopamine receptor (Homo sapiens, UniProt P21728). The test is described as follows: Displacement of [3H]SCH23390 from human dopamine D1 receptor expressed in human HEK293 cells. It counts as cell-based. The method, boiled down:
(§1)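 Radioligand binding at human receptors, with Ki as the read-out. Ki is the mean (±SEM) of two to three experiments, each run in triplicate.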

Test [2] addresses T2, D(2) dopamine receptor (Homo sapiens, UniProt P14416). The test is described as follows: Displacement of [3H]spiperone from human dopamine D2L receptor expressed in human HEK293 cells. It counts as cell-based. The method, boiled down:
as §1

Test [3] deals with D(3) dopamine receptor (Homo sapiens, UniProt P35462). Put plainly: Displacement of [3H]spiperone from human dopamine D3 receptor expressed in human HEK293 cells. It counts as cell-based. The method in brief: as §1
The target in test [4] is T3, D(4) dopamine receptor (Homo sapiens, UniProt P21917).
T3 sequence (P21917 whole entry): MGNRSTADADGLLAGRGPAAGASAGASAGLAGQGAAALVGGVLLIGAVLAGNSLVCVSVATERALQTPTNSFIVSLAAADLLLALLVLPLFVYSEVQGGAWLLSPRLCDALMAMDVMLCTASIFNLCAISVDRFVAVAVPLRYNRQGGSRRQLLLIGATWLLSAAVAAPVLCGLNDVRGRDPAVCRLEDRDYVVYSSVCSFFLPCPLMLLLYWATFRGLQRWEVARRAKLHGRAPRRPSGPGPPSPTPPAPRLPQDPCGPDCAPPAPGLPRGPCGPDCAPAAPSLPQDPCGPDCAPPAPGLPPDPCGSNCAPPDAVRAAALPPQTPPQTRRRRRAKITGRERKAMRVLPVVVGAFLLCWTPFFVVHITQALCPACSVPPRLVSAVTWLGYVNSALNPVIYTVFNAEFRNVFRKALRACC
The test is described as follows: Displacement of [3H]spiperone from human dopamine D4.4 receptor expressed in CHO cells. It counts as cell-based. The method, boiled down:
as §1

Test [5] concerns the target D(1B) dopamine receptor (Homo sapiens, UniProt P21918). The test is described as follows: Displacement of [3H]SCH23390 from human dopamine D5 receptor expressed in human HEK293 cells. It counts as cell-based. The method, boiled down: as §1
In test [6] the target is T1, D(1A) dopamine receptor. The test is described as follows: Antagonist activity at human dopamine D1 receptor expressed in HEK293 cells assessed as inhibition of SKF38393-induced Ca2+ influx by fluorescence analysis. It is filed as functional, cell-based. The method in brief: (§2)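 HEK293 cells stably expressing the relevant dopamine receptor were loaded with a fluorescent dye and preincubated with rising concentrations of test compound. Agonist was then added: SKF 38393 for D1, quinpirole for D2. Ca2+-induced fluorescence was read on a microplate reader.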

The target of test [7] is T2, D(2) dopamine receptor. The test is described as follows: Antagonist activity at human dopamine D2L receptor expressed in HEK293 cells assessed inhibition of as quinpirole-induced Ca2+ influx by fluorescence analysis. It is filed as functional, cell-based. The method in brief:
as §2

Active and inactive are the calls of the source. The calls are words filed in the database; no cut-off is given here.

T2 sequence (P14416 whole entry): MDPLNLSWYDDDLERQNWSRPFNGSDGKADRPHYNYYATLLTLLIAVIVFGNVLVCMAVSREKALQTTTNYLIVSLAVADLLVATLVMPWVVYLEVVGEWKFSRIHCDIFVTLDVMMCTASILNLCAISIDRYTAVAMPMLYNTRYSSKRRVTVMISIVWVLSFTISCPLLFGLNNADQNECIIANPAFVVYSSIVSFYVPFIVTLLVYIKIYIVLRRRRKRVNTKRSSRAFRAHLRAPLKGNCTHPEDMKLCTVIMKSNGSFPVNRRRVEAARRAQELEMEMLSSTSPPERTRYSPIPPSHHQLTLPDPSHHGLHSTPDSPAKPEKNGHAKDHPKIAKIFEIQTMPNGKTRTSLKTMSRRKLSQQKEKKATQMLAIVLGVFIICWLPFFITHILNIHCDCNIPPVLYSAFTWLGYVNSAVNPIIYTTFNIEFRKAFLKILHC
T1 sequence (P21728 whole entry): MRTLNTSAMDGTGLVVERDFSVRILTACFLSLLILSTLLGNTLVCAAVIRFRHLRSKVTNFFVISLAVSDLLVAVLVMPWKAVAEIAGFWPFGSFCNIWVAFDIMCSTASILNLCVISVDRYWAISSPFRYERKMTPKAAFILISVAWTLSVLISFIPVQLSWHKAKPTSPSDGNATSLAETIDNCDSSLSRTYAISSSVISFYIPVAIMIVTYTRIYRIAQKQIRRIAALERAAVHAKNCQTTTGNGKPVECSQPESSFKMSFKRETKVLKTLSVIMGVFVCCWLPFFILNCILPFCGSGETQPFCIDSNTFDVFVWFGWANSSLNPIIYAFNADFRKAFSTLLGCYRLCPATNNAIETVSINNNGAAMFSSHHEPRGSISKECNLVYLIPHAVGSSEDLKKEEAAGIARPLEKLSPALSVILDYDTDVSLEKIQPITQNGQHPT
D(1B) dopamine receptor, sequence (P21918 whole entry): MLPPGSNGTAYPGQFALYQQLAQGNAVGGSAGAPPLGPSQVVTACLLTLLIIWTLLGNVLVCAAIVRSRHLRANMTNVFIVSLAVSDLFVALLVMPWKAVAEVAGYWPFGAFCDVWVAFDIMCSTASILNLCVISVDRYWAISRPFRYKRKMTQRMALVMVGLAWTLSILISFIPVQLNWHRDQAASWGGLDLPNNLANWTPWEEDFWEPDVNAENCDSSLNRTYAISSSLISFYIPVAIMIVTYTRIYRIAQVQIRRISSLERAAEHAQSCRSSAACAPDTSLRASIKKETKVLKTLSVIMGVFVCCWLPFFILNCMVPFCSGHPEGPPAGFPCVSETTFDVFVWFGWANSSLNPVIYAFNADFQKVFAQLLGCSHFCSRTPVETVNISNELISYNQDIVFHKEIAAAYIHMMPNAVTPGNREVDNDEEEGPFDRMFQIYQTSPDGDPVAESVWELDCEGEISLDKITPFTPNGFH
D(3) dopamine receptor, sequence (P35462 whole entry): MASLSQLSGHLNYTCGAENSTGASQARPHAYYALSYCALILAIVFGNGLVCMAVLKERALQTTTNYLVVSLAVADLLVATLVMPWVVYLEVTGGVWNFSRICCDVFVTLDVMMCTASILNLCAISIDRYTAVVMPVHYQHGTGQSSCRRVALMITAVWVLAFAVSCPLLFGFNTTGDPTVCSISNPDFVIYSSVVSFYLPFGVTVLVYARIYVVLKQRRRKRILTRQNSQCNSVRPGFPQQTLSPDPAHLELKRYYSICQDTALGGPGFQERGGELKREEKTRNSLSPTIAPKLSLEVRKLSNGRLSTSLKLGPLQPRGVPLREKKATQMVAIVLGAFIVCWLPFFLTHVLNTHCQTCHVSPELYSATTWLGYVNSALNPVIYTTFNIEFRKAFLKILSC

For the compound `CN1CCc2ccccc2Cc2[nH]c3ccccc3c2C[C@H]1CO`, the Ki in test [1] came to 0.114 µM; in test [2], 2.92 µM; in test [3], 4.68 µM; in test [4] it was 4.86 µM; in test [5], 0.0914 µM. The inhibition result in test [6] and in test [7] was “Active” in each case.
As for `C[C@H]1Cc2c([nH]c3ccccc23)Cc2ccccc2CCN1C`, the Ki stood at 0.0061 µM in test [1]; 0.0853 µM in test [2]; 0.304 µM in test [3]; 0.0641 µM in test [4]; 0.0044 µM in test [5]. The inhibition entry in test [6] and in test [7] was “Active” in each case.
Take `CN1CCc2ccccc2Cc2[nH]c3ccccc3c2C[C@@H]1CO`: the Ki was 0.0103 µM in test [1]; 0.268 µM in test [2]; 0.681 µM in test [3]; 0.408 µM in test [4]; 0.0114 µM in test [5]. Further, the inhibition entry in test [6] and in test [7] was “Active” throughout.
With `CN1CCc2ccccc2Cc2[nH]c3ccccc3c2CC1C(=O)O` (racemic), the Ki was over 10 µM in test [1]; over 10 µM in test [2]; over 10 µM in test [3]; over 10 µM in test [4]; 0.657 µM in test [5]. Further, the inhibition entry in test [6] and in test [7] was “Active” each time.
In the case of `C[C@@H]1Cc2c([nH]c3ccccc23)Cc2ccccc2CCN1C`, the Ki in test [1] is 0.64 µM; in test [2], over 10 µM; in test [3] it was over 10 µM; in test [4], over 10 µM; in test [5], 0.389 µM. Further, the inhibition entry in test [6] and in test [7] was “Active” throughout.

Values taken from ChEMBL document CHEMBL1949524, “Chiral indolo[3,2-f][3]benzazecine-type dopamine receptor antagonists: synthesis and activity of racemic and enantiopure derivatives” (J Med Chem, 2011).
